The source made the active and inactive calls. No cut-off for these calls is given here.
Legend:
[1] = Therapeutic index, ratio of TC50 for human A549 cells under dark to IC50 for human A549 cells irradiated with 1 J/cm2 of 650 nanometer laser light; format: toxicity, cell-based; details: read-out: TI
Summary of the method: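 A549 cells (F-12K, 10% FBS, 37 °C, 5% CO2) seeded 24 h, then exposed to 0–10 photosensitizer for 24 h. Dark arm: MTT 48 h later. Light arm: 650 nm laser, 1 J/cm2 (25 mW/cm2, 40 s), then MTT. A570 viability relative to control, triplicate. Ratio = dark TC50 / irradiated IC50.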

Mus musculus [2] = experiment: Phototoxicity in ICR mouse assessed as ear weight at 0.45 mg/kg, iv followed by 10 mW/cm2 light irradiation for 10 mins at 7 days after drug challenge measured after 1 day of light irradiation (13.2 +/- 1.6 mg); format: organism-based; details: in vivo
Mus musculus [3] = experiment: Phototoxicity in ICR mouse assessed as ear weight at 0.45 mg/kg, iv followed by 10 mW/cm2 light irradiation for 10 mins at 5 days after drug challenge measured after 1 day of light irradiation (reference value: 12.9 +/- 1.4 mg); format: organism-based; details: in vivo
Mus musculus [4] = experiment: Phototoxicity in ICR mouse assessed as ear weight at 0.45 mg/kg, iv followed by 10 mW/cm2 light irradiation for 10 mins at 3 days after drug challenge measured after 1 day of light irradiation (reference value: 12.8 +/- 1.5 mg); format: organism-based; details: in vivo
[5] = Octanol/water partition coefficient, logP of compound by shake flask method; format: physicochemical
Summary of the method: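 Shake-flask method: equilibrium concentrations in octanol and water measured by UV-vis absorbance; log P taken as log of octanol/water concentration ratio (mg/L).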

A549 [6] = experiment: Photodynamic antitumor activity against human A549 cells xenografted in BALB/c nude mouse assessed as necrosis leukocyte infiltration at 0.3 mg/kg, iv incubated for 24 hrs followed by laser light irradiation at 120 J/cm2 measured 24 hrs post light irradiation by H and E staining based histopathological analysis; format: functional, organism-based
Summary of the method: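 Tumors from PDT-treated A549 xenograft mice (0.3 mg/kg i.v., 650 nm laser 120 J/cm2 at 24 h) excised, fixed in 4% formaldehyde in PBS, paraffin-embedded, sectioned, H&E stained.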

[7] = Absorption property of compound in DMSO assessed as strong absorption wavelength at 1 x 10^-3 M by UV-spectra analysis; format: physicochemical; details: 1000 µM
Summary of the method: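 Stocks 1 mM in DMSO; spectra run over […] range (units as printed), 300–800 nm in 1 nm steps, room temperature, quartz cuvettes, UV-vis spectrophotometer.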

[8] = Induction of singlet oxygen generation in DMF solution assessed as singlet oxygen quantum yield by measuring reduction in TEMP irradiated with 650 nanometer laser light in every 20 secs by ESR assay; format: functional
Summary of the method: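 ESR at room temperature: 9.65 GHz microwave frequency, 15 mW power, 3400–3500 G scan field, 0.8 G modulation amplitude, 15.5 s scan time, 32 scans.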

[9] = Drug uptake in human A549 cells incubated upto 24 hrs by fluorescence spectrophotometer analysis; format: ADME, cell-based; details: a549, 24 h
Summary of the method: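 A549 cells (F-12K, 10% FBS, 37 °C, 5% CO2) grown in 24 wells and exposed to photosensitizer for 0.5, 1, 2, 4, 8, 12 or 24 h; cells harvested by digestion, fluorescence read on a spectrophotometer.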

[10] = Drug localization in mitochondria of human A549 cells at 1 uM after 4 hrs by mito-tracker green based fluorescence microscopic method; format: ADME; details: a549, 4 h
Summary of the method: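 A549 cells on coverslips at 1×10^4 cells/mL exposed to […] (so in the source) photosensitizer in complete medium for 4 h, washed, fixed in 4% paraformaldehyde 20 min, then probed 30 min at 37 °C with Mito-Tracker Green, Lyso-Tracker Blue or ER-Tracker Green; fluorescence microscopy, three repeats, minimal ambient light.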

A549 [11] = experiment: Induction of ROS generation in human A549 cells assessed as increase in green fluorescence irradiated with 650 nanometer laser light preincubated for 4 hrs followed by DCFH-DA addition for 20 mins by fluorescent microscopic method relative to untreated control; format: functional, cell-based
Summary of the method: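 A549 cells given photosensitizer for 4 h, irradiated with 650 nm laser at 2 J/cm2, then DCFH-DA for 20 min; green emission at 525 nm (488 nm excitation) viewed by fluorescence microscopy; controls without light and laser without drug.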

A549 [12] = experiment: Phototoxicity against human A549 cells assessed as reduction in cell proliferation irradiated with 1 J/cm2 of 650 nanometer laser light preincubated for 24 hrs measured after 48 hrs by MTT assay; format: functional, cell-based; details: A549, light or radiation study
Summary of the method: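 A549 cells seeded 5×10^4 cells/100 µL per well, given […] for 24 h, then 650 nm semiconductor laser at 1 J/cm2 (25 mW/cm2, 40 s); MTT 4 h, absorbance 570 nm; viability vs control; triplicate, mean ± SD.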

A549 [13] = experiment: Induction of apoptosis in human A549 cells assessed as early apoptotic cell in presence of 1J/cm2 light irradiation measured after 4 hrs by annexin V-FITC and propidium iodide staining based flow cytometric analysis (reference value: 0.07%); format: functional
Summary of the method: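 After PDT at 1 J/cm2, A549 cells collected 4 h later, stained with annexin V-FITC and propidium iodide per kit instructions; flow cytometry with at least 10,000 events per sample.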

A549 [14] = experiment: Photodynamic antitumor activity against human A549 cells xenografted in BALB/c nude mouse assessed as decrease in tumor weight at 0.3 mg/kg, iv followed by laser light irradiation at 120 J/cm2 measured after 14 days; format: functional
Summary of the method: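 Male BALB/c nude mice (5–6 weeks, 14–16 g) given 2×10^6 A549 cells s.c. in 0.2 mL PBS; at 6–7 mm tumors randomized into ten groups; drug via tail vein, 650 nm diode laser 120 J/cm2 at 180 mW/cm2 24 h later; caliper volume a×b²/2, followed 14 days.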

[15] = Drug uptake in BALB/c nude mouse xenografted with A549 cells assessed as drug level in tumor tissue at 0.3 mg/kg, iv measured upto 24 hrs by fluorescence assay; format: ADME, organism-based, Neoplasm; details: in vivo
Summary of the method: (§1)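 A549 tumor-bearing mice dosed via tail vein (1 mg/kg in methods; 0.3 mg/kg in text) at tumors ~150–170 mm3, n = 3; whole-body imaging 0–24 h; at 6 and 12 h mice killed, heart, liver, spleen, lung, kidney, brain, tumor imaged ex vivo, excitation 420 nm, emission 650 nm.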

[16] = Drug uptake in BALB/c nude mouse xenografted with A549 cells assessed as drug level in heart at 0.3 mg/kg, iv measured at 12 hrs by fluorescence assay; format: ADME, organism-based; details: in vivo; summary of the method: as §1
[17] = Drug uptake in BALB/c nude mouse xenografted with A549 cells assessed as drug level in lung at 0.3 mg/kg, iv measured at 12 hrs by fluorescence assay; format: ADME, organism-based; details: in vivo; summary of the method: as §1
Cavia porcellus [18] = experiment: Phototoxicity in guinea pig assessed as change in right ear weight 4.5 mg/kg, iv followed by 10 mW/cm2 light irradiation for 10 mins measured after 1 day of light irradiation (reference value: 40.4 +/- 2.4 mg); format: organism-based; details: in vivo
Cavia porcellus [19] = experiment: Phototoxicity in guinea pig assessed as change in back skin at 4.5 mg/kg, iv in presence of 10 mW/cm2 light irradiation for 10 mins measured after 1day of light irradiation by H and E staining based microscopic analysis; format: organism-based; details: in vivo
[20] = Drug uptake in BALB/c nude mouse xenografted with A549 cells assessed as drug level in liver at 0.3 mg/kg, iv measured upto 12 hrs by fluorescence assay; format: ADME, organism-based; details: in vivo; summary of the method: as §1

CCC1=C(C)c2cc3[nH]c(cc4nc(c5c6[nH]c(cc1n2)c(C)c6C(=O)C5)[C@@H](CCC(=O)NCC(=O)CCC(=O)O)[C@@H]4C)c(C)c3C(C)OCCO (stereo not given in full)
selectivity ratio [1]: 8.97 | Activity (Mus musculus [2]): 13.4 mg | Activity (Mus musculus [3]): 12.9 mg | Activity (Mus musculus [4]): 13.2 mg | logP [5]: 1.59 | Activity (A549 [6]): Active | Activity [7]: 660 to 670 nm | Activity [8]: Active | Drug uptake [9]: Active | Drug uptake [10]: Active | Activity (A549 [11]): Active | IC50 (A549 [12]): 990 nM | Activity (A549 [13]): 28.92% | Activity (A549 [14]): 0.0296 g | Drug uptake [15]: Active | Drug uptake [16]: Not Active | Drug uptake [17]: Not Active | Activity (Cavia porcellus [18]): 41.9 mg | Activity (Cavia porcellus [19]): Non-Toxic | Drug uptake [20]: Active

CCCCOC(C)c1c(C)c2cc3nc(c4c5[nH]c(cc6nc(cc1[nH]2)C(C)=C6CC)c(C)c5C(=O)C4)[C@@H](CCC(=O)NCC(=O)CCC(=O)O)[C@@H]3C (stereo not given in full)
selectivity ratio [1]: 8.74 | Activity (Mus musculus [2]): 12.9 mg | Activity (Mus musculus [3]): 13.5 mg | Activity (Mus musculus [4]): 13.1 mg | logP [5]: 2.36 | Activity (A549 [6]): Active | Activity [7]: 660 to 670 nm | Activity [8]: Active | Drug uptake [9]: Active | Drug uptake [10]: Active | Activity (A549 [11]): Active | IC50 (A549 [12]): 230 nM | Activity (A549 [13]): 2.07% | Activity (A549 [14]): 0.0138 g | Drug uptake [15]: Active | Drug uptake [16]: Not Active | Drug uptake [17]: Not Active | Activity (Cavia porcellus [18]): 43.6 mg | Activity (Cavia porcellus [19]): Non-Toxic | Drug uptake [20]: Active
